Published values from different studies.
Protocols differ between the studies behind these lines.
FLT3 autoinhibited: Receptor-type tyrosine-protein kinase FLT3, autoinhibited (FLT3, Homo sapiens, UniProt P36888)
FLT3: Receptor-type tyrosine-protein kinase FLT3 (FLT3, Homo sapiens, UniProt P36888)
FLT3 F691L/ITD: Receptor-type tyrosine-protein kinase FLT3 (FLT3, Homo sapiens, UniProt P36888, F691L/ITD)
FLT3 N841I: Receptor-type tyrosine-protein kinase FLT3 (FLT3, Homo sapiens, UniProt P36888, N841I)
FLT3 D835H: Receptor-type tyrosine-protein kinase FLT3 (FLT3, Homo sapiens, UniProt P36888, D835H)
FLT3 R834Q: Receptor-type tyrosine-protein kinase FLT3 (FLT3, Homo sapiens, UniProt P36888, R834Q)

| SMILES | target | observed | technique | concentration | remaining binding [%] |
| --- | --- | --- | --- | --- | --- |
| CCCCN(CCCC)C(=O)CN1C[C@H](c2cc(OC)c3c(c2)OCO3)[C@@H](C(=O)O)[C@@H]1CC(C)(C)CCC | FLT3 autoinhibited | cell-free assay | competition with immobilised ligand | 1 µM | 76 |
| CN(C)c1ncc(F)c(-c2cnn3ncccc23)n1 | Receptor-type tyrosine-protein kinase FLT3 (FLT3, Homo sapiens, UniProt P36888, K663Q) | binding |  | 1 µM | 100 |
| CCS(=O)(=O)c1cc2cc(C[C@@](O)(CC(C)(C)c3ccc(F)cc3C(N)=O)C(F)(F)F)[nH]c2cn1 | Receptor-type tyrosine-protein kinase FLT3 (FLT3, Homo sapiens, UniProt P36888, D835Y) | cell-free assay | competition with immobilised ligand | 1 µM | 99 |
| O=C(c1ccc(Nc2ncc(Cl)c(-c3cc4ccccc4s3)n2)cc1)N1CCC(N2CCCC2)CC1 | FLT3 | binding | competition with immobilised ligand | 1 µM | 2.5 |
| C[C@H]1CCN(c2nccc(-c3cnn4ncccc34)n2)C1 | FLT3 autoinhibited | binding |  | 1 µM | 72 |
| O=C(NCCCN1CCOCC1)c1ccc(Nc2ncc(Cl)c(-c3ccc(Cl)s3)n2)cc1 | FLT3 F691L/ITD | binding | competition with immobilised ligand | 1 µM | 5.1 |
| COc1ncc2cc3ccccc3nc2c1C#N | FLT3 N841I | cell-free assay | competition with immobilised ligand | 5 µM | 100 |
| CN(c1ccnc(CNc2nc(Nc3ccc4c(c3)CC(=O)N4)ncc2C(F)(F)F)n1)S(C)(=O)=O | FLT3 D835H | cell-free assay | competition with immobilised ligand | 1 µM | 15 |
| CN(CCCC(F)(F)F)c1nccc(-c2cnn3ncccc23)n1 | FLT3 autoinhibited | binding |  | 1 µM | 100 |
| CNC(=O)[C@@H]1CC[C@@H](n2c(-c3ccc4cnccc4c3)nc3ccc(C(=O)NCc4cccc(C(N)=O)c4)cc32)C1 | FLT3 D835H | binding | competition with immobilised ligand | 1 µM | 100 |
| O=C(NCCCN1CCOCC1)c1ccc(Nc2nccc(-c3cc4ccccc4s3)n2)cc1 | FLT3 autoinhibited | binding | competition with immobilised ligand | 1 µM | 67 |
| C[C@H](c1ccnc(Nc2nc3ccc(-c4cc(N(C)C)ncn4)cc3[nH]2)c1)N1CCN(C(=O)CC(F)(F)F)CC1 | FLT3 F691L/ITD | cell-free assay | competition with immobilised ligand | 0.1 µM | 42 |
| C=CC(=O)N1CCC(C(=O)NCC(=O)N2CCN(c3nc(-c4cnc(N)nc4C(F)F)nc(N4CCOCC4)n3)CC2)CC1 | FLT3 N841I | binding | competition with immobilised ligand | 1 µM | 100 |
| COc1cnc(Nc2cccc(S(N)(=O)=O)c2)nc1N1CCN(c2ccccc2)C(=O)C1 | FLT3 | binding | competition with immobilised ligand | 1 µM | 97 |
| Cn1nc(C(=O)NCc2ccc(C(=O)O)cc2)cc1-c1ccc2[nH]ccc2c1 | FLT3 N841I | cell-free assay | competition with immobilised ligand | 0.1 µM | 100 |
| Cc1cnc(Nc2ccc(C(=O)N3CCC(N4CCCC4)CC3)cc2)nc1-c1cc2ccccc2s1 | FLT3 R834Q | binding | competition with immobilised ligand | 1 µM | 6.2 |
| N[C@H]1CCN(c2nccc(-c3cnn4ncccc34)n2)C1 | FLT3 autoinhibited | binding |  | 1 µM | 99 |
| O=C(c1ccc(Nc2nccc(-c3cc4ccccc4s3)n2)cc1)N1CCC(N2CCCC2)CC1 | Receptor-type tyrosine-protein kinase FLT3 (FLT3, Homo sapiens, UniProt P36888, D835V/ITD) | binding | competition with immobilised ligand | 1 µM | 8.3 |
| Nc1ncc2c(n1)-c1c([nH]c3ccc(C#CC4CC4)cc13)CCCC2 | FLT3 D835H | binding | competition with immobilised ligand | 1 µM | 88 |
| NS(=O)(=O)c1cc(NC(=O)Cc2ccccc2)ccc1Oc1cccc(Cl)c1 | FLT3 | cell-free assay | competition with immobilised ligand | 1 µM | 100 |
| O=C(Nc1c[nH]nc1C(=O)NC1CCNCC1)c1cc(F)cc(F)c1 | FLT3 D835H | binding | competition with immobilised ligand | 1 µM | 100 |
| Cc1nccc(COC(=O)N2C[C@@H]3[C@@H](CNC(=O)c4ccc5[nH]nnc5c4)[C@@H]3C2)n1 | FLT3 autoinhibited | cell-free assay | competition with immobilised ligand | 1 µM | 93 |
| O=C(c1ccc(Nc2ncc(Cl)c(-c3ccc(Cl)s3)n2)cc1)N1CCC(N2CCCC2)CC1 | FLT3 R834Q | binding | competition with immobilised ligand | 1 µM | 5.3 |
| Cc1cnn2ncc(-c3ccnc(N(C)C)n3)c2c1 | FLT3 | binding |  | 1 µM | 98 |
| Cc1cc(-n2nc(Cc3cc(F)cc(C(F)(F)F)c3)nc2C)ccc1C(N)=O | FLT3 autoinhibited | cell-free assay | competition with immobilised ligand | 1 µM | 100 |
